Experimental data from the EternaBench riboswitch data.

Test system: MS2 coat protein
Assay: apparent Kd, MS2 coat protein; higher = weaker binding; RNA-MaP array; FMN 200 µM where present
Summary of the method: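 The apparent Kd is reported as the median of filtered per-cluster binding-curve fits. To get these curves, designs transcribed by stalled E. coli RNA polymerase on Illumina sequencing-chip clusters were titrated with SNAP-549-labelled MS2 coat protein from 0.7 or 1.5 nM, doubling to 3 µM. Titrations were run without and then with constant ligand in 100 mM Tris-HCl pH 7.5, 80 mM KCl, 4 mM MgCl2, BSA, DTT, yeast tRNA and Tween-20, and green signal was normalised to red-channel RNA signal and control-cluster median Fmax.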

[1] = designed as: ON switch for flavin mononucleotide, no ligand
[2] = ligand present: flavin mononucleotide, designed as: ON switch for flavin mononucleotide
[3] = designed as: OFF switch for flavin mononucleotide, no ligand
[4] = ligand present: flavin mononucleotide, designed as: OFF switch for flavin mononucleotide

Sequence	apparent Kd [1] [nM]	apparent Kd [2] [nM]	apparent Kd [3] [nM]	apparent Kd [4] [nM]
UUACUCAUGUAAGGAUAUGUAGCCGAAACGGCUGCAGAAGGUACUAAAAUACAUGAGGAUCACCCAUGUCUUUUUAAUUUAGAC	216	50.9	–	–
UUACUCAUGUAAGGAUAUGUAGCCGUUUCGGCUGCAGAAGGUACUAUAAUACAUGAGGAUCACCCAUGUCUAUAAAAUAAAGAC	34.6	25.6	–	–
UUAGGAUGUGAAGGAUAUGCCGAGUUAAGCCCAGCAGAAGGUUACAUACCUUUUGAUACAUGAGGAUCACCCAUGUUCUAAGAU	41.6	28.3	–	–
UUAGGUCGAAACAUGAGGAUCACCCAUGUGUUAUAAUUAAUAUAGGAUAUGUUUAUACUUUUUGGGCAGAAGGAUGAUAUUGCU	21.2	17.9	–	–
UUAGUGGUAGGAUAUCACCCAGGUUACAUGAGGAUCACCCAUGUGACUCAGCAGGCCAAGUGAGAAGGGCUGCUCC	–	–	22.3	20
UUAUACAUUCGAGGAUAUCGGUGAGAAAUCUUUCGAGAAGGCGAUUCAUGAUUUAUUAUCCUGGACAUGAGGAUCACCCAUGUA	79.8	60.9	–	–
UUAUCUAUGUAAGGAUAUCGAUGAUAUACGCAUCCGACAUGAGGAUCACCCAUGUUUUAUUUUGUCGAGAAGGUACAUUGUCGG	61.1	53.5	–	–
UUAUGUGGCGUAGGAUAUCAUUAGAUUUGUAAUUUAAUUGUAAUUUCCAUAUGAGAAGGACGUACACAUGAGGAUCACCCAUGU	–	–	90.1	32.4
UUAUGUGUCGUAGGAUAUCAUUAGAUUUGUAAUUUAAUUGUAAUUUACAUAUGAGAAGGACGUUUACAUGAGGAUCACCCAUGU	–	–	15.9	14.6
UUAUGUUAUGUAGGAUAUCAUUAGAUUUGUAAUUUAAUUGUUAUUUAGAUUUGAGAAGGACAUUUACAUGAGGAUCACCCAUGU	–	–	14.8	11.7
UUAUUAAACAUUAACAUGAGGAUCACCCAUGUCAAAAGACAUGAGGAUAUGGAUCCUAAUUGGAUCCAGAAGGCAUGUAUUAAU	156	15.6	–	–
UUAUUAAAUGUAGGAUAUGCAUAUUAUUAUUAUGCAGAAGGACAUGAGGAUCACCCAUGUAUAUUAUUAUUAUAUAUUAUAUAU	–	–	32.5	71.3
UUAUUAAGUGUGAGGAUAUGCUGGUCCUUGGAUCAGCAGAAGGCACAUGAGGAUCACCCAUGUACUUUAUUUUA	–	–	15.4	62.2
UUAUUAGCAGGAUAUAUCCAGGAUCACAUGAGGAUCACCCAUGUGACCGCUUGAGAUUCUAUAGAAGGGCUUUAUU	–	–	19.6	18.1
UUAUUAGCAGGAUAUAUCCAGGAUUACAUGAGGAUCACCCAUGUGACCGCUUGAAAUUCUAUAGAAGGGCUUUAUU	–	–	33.2	36.4
UUAUUAGGACAGAAGGGUAGACAUGAGGAUCACCCAUGUAAUAUAAGGUGCAGGAUAUGUAAUAAUUGAGAUUCAUCAUUUUGC	198	142	–	–
UUAUUAUAUGUAGGAUAUGCGUAUUAUUAUUAUGCAGAAGGACAUGAGGAUCACCCAUGUAUAUUAUUAUUAUAUAUUAUAUAU	–	–	29	66.9
UUAUUAUGUGUAGGAUAUGCAUAUCAUUAUUAUGCAGAAGGACAUGAGGAUCACCCAUGUAUAUUAUUAUUAUAUAUUAUAUAU	–	–	15.3	16.6
UUAUUAUGUGUAGGAUAUGCAUAUUAUUAUUAUGCAGAAGGACAUGAGGAUCACCCAUGUAUAUUAUUAAUAUAUAUUAUAUAU	–	–	13.9	15.7
UUAUUAUGUGUAGGAUAUGCAUAUUAUUAUUAUGCAGAAGGACAUGAGGAUCACCCAUGUAUAUUAUUAUUAUAUAUUAUAUAU	–	–	30.9	46.2
UUAUUGUGAGGAUAUCCAAUAUAUGACAUGAGGAUCACCCAUGUUUCCACUCGUACCUCCGGAGAAGGCACAGUUU	–	–	31.2	24.1
UUAUUUAUGCAAGGAUAUCAAUUAUAUUGACGUCCUACAUGAGGAUCACCCAUGUUUAGUUUUUUUGAGAAGGUGCAUUGUCUG	64.8	59.7	–	–
UUAUUUUUACAGAAGGUUUAAUAAUAUAUAUGAGAAGGAUAUGUAACAUGAGGAUCACCCAUGUUUCACCCAUAUGAGGAUCAU	–	–	8.2	7.27
UUCAGACAUGAGGAUCACCCAUGUGAGGAUAUGAUGCGAUCGUCGAAAGACGAUAGCAUCAGAAGGCACAUAUG	–	–	167	315
UUCAGACAUGAGGAUCACCCAUGUGAGGAUAUGAUGCGAUCGUCGAAAGACGAUAGCAUCAGAAGGUACAAAUG	–	–	63	66.6
UUCAGCGAUCAAGGAUAUCUAUAAACAUGAGGACAUGAGGAUCACCCAUGUUGAUCACCCAUGUAGGAGAAGGUGAACAUGAGG	81.8	29.8	–	–
UUCAUGUGAGGAUAUGCGGCACCAGGUGGGCCUGGCGCUGAGCAGAAGGCACAUGAGGAUCACCCAUGUGCUCC	–	–	29.7	56.7
UUCCAACGAGGAUAUCGAUGGUGGAACAUGAGGAUCACCCAUGUAUGAGAUAGUGUAGUUCGAGAAGGCGUUCAGU	–	–	58	32.3

Sequence	apparent Kd [1] [nM]	apparent Kd [2] [nM]	apparent Kd [3] [nM]	apparent Kd [4] [nM]
UUCCGCGUUGUAAGGAUAUCUAAUUCUUAUGAAAUAGAGAAGGUACAUGAGGAUCACCCAUGUACUUGGGACUA	–	–	18.7	22.4
UUCCUGUCAGGAUAUGACUAGAUGCACGAAAGUGUGUUUAGUUAGAAGGGACAUGAGGAUCACCCAUGUAGUCC	–	–	23.5	39
UUCGCUAAGGUGUAGCGAGACUUGCAAGAAGGGUGAUGCACAUGAGGAUCACCCAUGUAAGCCUUACAGGAUAUUGCUUGCCGA	600	220	–	–
UUCGUGCAGCUUAGCUGUACGCGUACAUGAGGAUCACCCAUGUAGGAUAUGGUAGGCUUUGCUUACUAGAAGGAUAGUGUGAUC	–	–	215	70.5
UUCGUGGCAUCUCGCGCAUGUCCACAUGAGGAUCACCCAUGUCAGGAUAUACGGAAUGUCGUUCCGUAGAAGGGACAAGGGCUG	–	–	139	112
UUCUGUGUGUGCUAGAGCUGCACAUGAGGAUCACCCAUGUACAGAAGGUGGACGCACACUGUGGCCAAGGAUAUGUAACAUGUU	–	–	6.68	7.15
UUCUUACGAGGAUAUCGAUGGUGGAACAUGAGGAUCACCCAUGUAUGAGAUAUUGUAUUUCGAGAAGGCGUUCAGU	–	–	55.2	36.2
UUCUUUCCUCAUGUACAUGAGGAACAUGAGGAUCACCCAUGUAGAAGGAUUUCAAUUAAAUUAAAAUAGGAUAUACAUAUAUUU	–	–	15.8	16.4
UUGAGGUCAGGAUAUGCAUGGCGGGACUUGCGUCGUGGCGUGGAGAAGGGACAUGAGGAUCACCCAUGUGGAGC	–	–	55.6	62
UUGAUUAUACAAGGAUAUCAAUUGUAAUUAAGACUUACAUGAGGAUCACCCAUGUUAAUAUUUUAUGAGAAGGUGUAUUUUCAG	38.3	25.7	–	–
UUGCAGUCGUCAGGAUAUAGUAUUACGGCCAUUUAUUUUUUCAUACAUGAGGAUCACCCAUGUCGCUAGAAGGGAUUAUCGAUU	–	–	49.1	45.4
UUGCCUCAGAACAUGAGGAUCACCCAUGUGCUGCGGGCAACGUAGGAUAUGAUGGCGUGACGCCAUCAGAAGGAUGAUGGUACC	5.92	6.15	–	–
UUGCGGUAGGAGAAGGACAGAGGCUUCAUUACAUACAUGAGGAUCACCCAUGUAGGAUAUCCUACCUCACGCGGCCUCCUCCUG	–	–	6.9	10.3
UUGGACGGCGUAGGAUAUGUAGGAUAUUCCUACAUGAGGAUCACCCAUGUUGACAUGGAAGAAGGACAGAAGGACGAUGUCCAU	303	4.94	–	–
UUGGACGUCGUAAGAUAUGUAGGAUAUUCCUACAUGAGGAUCACCCAUGUUGACAUGGAAGAAGGACAGAAGGACGAUGUCCAU	285	5.51	–	–
UUGGACGUCGUAGGAUAUGUAGGAUAUACCUACAUGAGGAUCACCCAUGUUGACAUGGAAGAAGGACAGAAGGACGAUGUCCAU	439	153	–	–
UUGGACGUCGUAGGAUAUGUAGGAUAUUCCCACAUGAGGAUCACCCAUGUUGACAUGGAAGAAGGACAGAAGGACGAUGUCCAU	4.05	3.47	–	–
UUGGACGUCGUAGGAUAUGUAGGAUAUUCCUACAUGAGGAUCACCCAUGUUGACAUGGAAGAAGCACAGAAGGACGAUGUCCAU	150	6.6	–	–
UUGGAGAUAGGAUAUACGAGGAGAGUUGAGGGAAGGUGAUGACAUGAGGAUCACCCAUGUAGAAGGAUCAGGAG	–	–	144	87.2
UUGGAGGUCGUAGGAUAUGUAGGAUAUUCCUACAUGAGGAUCACCCAUGUUGACAUGGAAGAAGGACAGAAGGACGAUGUCCAU	367	6.26	–	–
UUGGCACAUGAGGAUCACCCAUGUUAGGAUAUUGUGGCAGAAACAGCUGGGAAACGCACGAGAAGGGACACAUA	–	–	33.4	38.5
UUGGCAUCGUAGAAGGGUGACAUGAGGAUCACCCAUGUGACGAUAUUUCUCGAGAUAUGUCGUCCACAGGAUAUACGAGCGAAC	72.3	42.4	–	–
UUGGUUACAUGAGGAUCACCCAUGUCUCAGGCCCUAUUUAGCAGAAGGCCAGCUGGGCUACGGAUGGAGGAUAUGCUUAUGGCC	131	29.6	–	–
UUGUGCUUAGAGAAGGUUCAAACUACAUAUUGCGCACAUGAGGAUCACCCAUGUUGGUGAAUAAGAAAGGAUAUUUGACUGUGC	–	–	487	360
UUGUGGUGCGUAGGAUAUCAUUGAGGGUCACCCUGAGAAGGACGUGAGGACAUGAGGAUCACCCAUGUGGAUCACCCAUGUCAU	–	–	222	355
UUGUUACAUGAGGAUCACCCAUGUGAGGAUAUGGCCCGCCCGGCGUGUGCUGGUUUUGUCAGAAGGCGCGUGGG	–	–	61.6	170
UUGUUACAUGAGGAUCACCCAUGUUGUUGUAGAUAAGGAUAUAUAGGAACGAGAGAAAUAAUAGAAGGUAUUAGAC	31.7	27.2	–	–
